# Measurements: ChEMBL document CHEMBL1137730, “Synthesis and antiparasitic and antifungal evaluation of 2'-arylsubstituted-1H,1'H-[2,5']bisbenzimidazolyl-5-carboxamidines” (Eur J Med Chem, 2009)
# Tests used:
# Trypanosoma cruzi [1] = assay: Antiparasitic activity against Trypanosoma cruzi Tulahuen C4 containing lacz gene at 4.85 ug/ml; type: functional; details: Tulahen C4
# Candida albicans = assay: Antifungal activity against Candida albicans ATCC 10231 by macro-broth dilution method; type: functional
# Outline: (§1)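 Macro-broth (tube) dilution; compounds and reference drugs dissolved in water or 40% DMSO-water as 400 µg/mL stock, brought to 100 µg/mL in the first tube by 4-fold dilution with culture medium and fungal suspension. Result reported as MIC.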
# L6 = assay: Cytotoxicity against rat L6 cells by alamar blue assay; type: cell-based
# Outline: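 Rat L-6 myoblasts in culture; viability read by Alamar Blue.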
# Pichia kudriavzevii = assay: Antifungal activity against Candida krusei ATCC 6258 by macro-broth dilution method; type: functional; outline: as §1
# Trypanosoma cruzi [2] = assay: Antiparasitic activity against Trypanosoma cruzi Tulahuen C4 containing lacz gene at 0.81 ug/ml; type: functional; details: Tulahen C4
# Plasmodium falciparum = assay: Antiparasitic activity against Plasmodium falciparum K1; type: functional, organism-based
# Leishmania donovani [3] = assay: Antiparasitic activity against Leishmania donovani MHOM-ET/67/L82 at 0.81 ug/ml; type: functional
# Leishmania donovani [4] = assay: Antiparasitic activity against Leishmania donovani MHOM-ET/67/L82 at 4.85 ug/ml; type: functional
# [5] = system: Trypanosoma brucei rhodesiense; assay: Antiparasitic activity against Trypanosoma brucei rhodesiense STIB900; type: functional, organism-based
smiles,measurement,setting,value
N=C(N)c1ccc2[nH]c(-c3ccc4nc(-c5ccccc5F)[nH]c4c3)nc2c1,inhibition at 4.85 µg/mL,Trypanosoma cruzi [1],≤ 70%
same,MIC,Candida albicans,12.5 µg/mL
same,IC50,L6,26.8 µg/mL
same,MIC,Pichia kudriavzevii,12.5 µg/mL
same,inhibition at 0.81 µg/mL,Trypanosoma cruzi [2],≤ 50%
same,IC50,Plasmodium falciparum,0.007 µg/mL
same,inhibition at 0.81 µg/mL,Leishmania donovani [3],≤ 50%
same,inhibition at 4.85 µg/mL,Leishmania donovani [4],≤ 70%
same,IC50,[5],0.08 µg/mL
N=C(N)c1ccc2[nH]c(-c3ccc4nc(-c5ccc(OCc6ccccc6)c(OCc6ccccc6)c5)[nH]c4c3)nc2c1,inhibition at 4.85 µg/mL,Trypanosoma cruzi [1],≤ 70%
same,MIC,Candida albicans,25 µg/mL
same,IC50,L6,> 90 µg/mL
same,MIC,Pichia kudriavzevii,50 µg/mL
same,inhibition at 0.81 µg/mL,Trypanosoma cruzi [2],≤ 50%
same,IC50,Plasmodium falciparum,0.061 µg/mL
same,inhibition at 0.81 µg/mL,Leishmania donovani [3],≤ 50%
same,inhibition at 4.85 µg/mL,Leishmania donovani [4],≤ 70%
same,IC50,[5],1.06 µg/mL
N=C(N)c1ccc2[nH]c(-c3ccc4nc(-c5ccccc5Oc5ccc(Cl)cc5)[nH]c4c3)nc2c1,inhibition at 4.85 µg/mL,Trypanosoma cruzi [1],≤ 70%
same,MIC,Candida albicans,50 µg/mL
same,IC50,L6,> 90 µg/mL
same,MIC,Pichia kudriavzevii,50 µg/mL
same,inhibition at 0.81 µg/mL,Trypanosoma cruzi [2],≤ 50%
same,IC50,Plasmodium falciparum,0.193 µg/mL
same,inhibition at 0.81 µg/mL,Leishmania donovani [3],≤ 50%
same,inhibition at 4.85 µg/mL,Leishmania donovani [4],≤ 70%
N=C(N)c1ccc2[nH]c(-c3ccc4nc(-c5ccc6ccccc6c5)[nH]c4c3)nc2c1,inhibition at 4.85 µg/mL,Trypanosoma cruzi [1],≤ 70%
same,MIC,Candida albicans,6.25 µg/mL
same,IC50,L6,34.7 µg/mL
same,MIC,Pichia kudriavzevii,25 µg/mL
same,inhibition at 0.81 µg/mL,Trypanosoma cruzi [2],≤ 50%
same,IC50,Plasmodium falciparum,0.016 µg/mL
same,inhibition at 0.81 µg/mL,Leishmania donovani [3],≤ 50%
same,inhibition at 4.85 µg/mL,Leishmania donovani [4],≤ 70%
same,IC50,[5],0.389 µg/mL
N=C(N)c1ccc2[nH]c(-c3ccc4nc(-c5ccc(O)cc5)[nH]c4c3)nc2c1,MIC,Candida albicans,0.78 µg/mL
same,IC50,L6,4.2 µg/mL
same,IC50,Plasmodium falciparum,0.013 µg/mL
same,IC50,[5],0.017 µg/mL
N=C(N)c1ccc2[nH]c(-c3ccc4nc(-c5ccc(F)c(F)c5)[nH]c4c3)nc2c1,inhibition at 4.85 µg/mL,Trypanosoma cruzi [1],≤ 70%
same,MIC,Candida albicans,25 µg/mL
same,IC50,L6,29.8 µg/mL
same,MIC,Pichia kudriavzevii,25 µg/mL
same,inhibition at 0.81 µg/mL,Trypanosoma cruzi [2],≤ 50%
same,IC50,Plasmodium falciparum,0.015 µg/mL
same,inhibition at 0.81 µg/mL,Leishmania donovani [3],≤ 50%
same,inhibition at 4.85 µg/mL,Leishmania donovani [4],≤ 70%
same,IC50,[5],0.33 µg/mL
N=C(N)c1ccc2[nH]c(-c3ccc4nc(-c5ccc(F)cc5)[nH]c4c3)nc2c1,inhibition at 4.85 µg/mL,Trypanosoma cruzi [1],≤ 70%
same,MIC,Candida albicans,25 µg/mL
same,IC50,L6,2.48 µg/mL
same,MIC,Pichia kudriavzevii,12.5 µg/mL
same,inhibition at 0.81 µg/mL,Trypanosoma cruzi [2],≤ 50%
same,IC50,Plasmodium falciparum,0.01 µg/mL
same,inhibition at 0.81 µg/mL,Leishmania donovani [3],≤ 50%
same,inhibition at 4.85 µg/mL,Leishmania donovani [4],≤ 70%
same,IC50,[5],0.04 µg/mL
CC(C)(C)c1ccc(-c2nc3ccc(-c4nc5cc(C(=N)N)ccc5[nH]4)cc3[nH]2)cc1,inhibition at 4.85 µg/mL,Trypanosoma cruzi [1],≤ 70%
same,MIC,Candida albicans,1.56 µg/mL
same,IC50,L6,13 µg/mL
same,MIC,Pichia kudriavzevii,12.5 µg/mL
same,inhibition at 0.81 µg/mL,Trypanosoma cruzi [2],≤ 50%
same,IC50,Plasmodium falciparum,0.031 µg/mL
same,inhibition at 0.81 µg/mL,Leishmania donovani [3],≤ 50%
same,inhibition at 4.85 µg/mL,Leishmania donovani [4],≤ 70%
same,IC50,[5],1.06 µg/mL
CC(C)(C)c1cccc(-c2nc3ccc(-c4nc5cc(C(=N)N)ccc5[nH]4)cc3[nH]2)c1O,inhibition at 4.85 µg/mL,Trypanosoma cruzi [1],≤ 70%
same,MIC,Candida albicans,3.12 µg/mL
same,IC50,L6,13.4 µg/mL
same,MIC,Pichia kudriavzevii,6.25 µg/mL
same,inhibition at 0.81 µg/mL,Trypanosoma cruzi [2],≤ 50%
same,IC50,Plasmodium falciparum,0.211 µg/mL
same,inhibition at 0.81 µg/mL,Leishmania donovani [3],≤ 50%
same,inhibition at 4.85 µg/mL,Leishmania donovani [4],≤ 70%
N=C(N)c1ccc2[nH]c(-c3ccc4nc(-c5cc(C(F)(F)F)ccc5Cl)[nH]c4c3)nc2c1,inhibition at 4.85 µg/mL,Trypanosoma cruzi [1],≤ 70%
same,IC50,L6,31.8 µg/mL
same,inhibition at 0.81 µg/mL,Trypanosoma cruzi [2],≤ 50%
same,IC50,Plasmodium falciparum,0.064 µg/mL
same,inhibition at 0.81 µg/mL,Leishmania donovani [3],≤ 50%
same,inhibition at 4.85 µg/mL,Leishmania donovani [4],≤ 70%
N=C(N)c1ccc2[nH]c(-c3ccc4nc(-c5cc(C(F)(F)F)cc(C(F)(F)F)c5)[nH]c4c3)nc2c1,inhibition at 4.85 µg/mL,Trypanosoma cruzi [1],≤ 70%
same,MIC,Candida albicans,50 µg/mL
same,IC50,L6,76.8 µg/mL
same,MIC,Pichia kudriavzevii,25 µg/mL
same,inhibition at 0.81 µg/mL,Trypanosoma cruzi [2],≤ 50%
same,IC50,Plasmodium falciparum,0.63 µg/mL
same,inhibition at 0.81 µg/mL,Leishmania donovani [3],≤ 50%
same,inhibition at 4.85 µg/mL,Leishmania donovani [4],≤ 70%
N=C(N)c1ccc2[nH]c(-c3ccc4nc(-c5ccc(OCc6ccccc6)cc5)[nH]c4c3)nc2c1,inhibition at 4.85 µg/mL,Trypanosoma cruzi [1],≤ 70%
same,MIC,Candida albicans,12.5 µg/mL
same,IC50,L6,17.4 µg/mL
same,MIC,Pichia kudriavzevii,25 µg/mL
same,inhibition at 0.81 µg/mL,Trypanosoma cruzi [2],≤ 50%
same,IC50,Plasmodium falciparum,0.017 µg/mL
same,inhibition at 0.81 µg/mL,Leishmania donovani [3],≤ 50%
same,inhibition at 4.85 µg/mL,Leishmania donovani [4],≤ 70%
same,IC50,[5],0.81 µg/mL
COc1ccc(Oc2ccc(-c3nc4ccc(-c5nc6cc(C(=N)N)ccc6[nH]5)cc4[nH]3)cc2)cc1OC,inhibition at 4.85 µg/mL,Trypanosoma cruzi [1],≤ 70%
same,MIC,Candida albicans,3.12 µg/mL
same,IC50,L6,29.4 µg/mL
same,MIC,Pichia kudriavzevii,6.25 µg/mL
same,inhibition at 0.81 µg/mL,Trypanosoma cruzi [2],≤ 50%
same,IC50,Plasmodium falciparum,0.015 µg/mL
same,inhibition at 0.81 µg/mL,Leishmania donovani [3],≤ 50%
same,inhibition at 4.85 µg/mL,Leishmania donovani [4],≤ 70%
same,IC50,[5],0.036 µg/mL
COc1ccc(-c2nc3ccc(-c4nc5cc(C(=N)N)ccc5[nH]4)cc3[nH]2)cc1OC,inhibition at 4.85 µg/mL,Trypanosoma cruzi [1],≤ 70%
same,MIC,Candida albicans,25 µg/mL
same,IC50,L6,> 90 µg/mL
same,MIC,Pichia kudriavzevii,25 µg/mL
same,inhibition at 0.81 µg/mL,Trypanosoma cruzi [2],≤ 50%
same,IC50,Plasmodium falciparum,0.008 µg/mL
same,inhibition at 0.81 µg/mL,Leishmania donovani [3],≤ 50%
same,inhibition at 4.85 µg/mL,Leishmania donovani [4],≤ 70%
same,IC50,[5],0.06 µg/mL
COc1cc(-c2nc3ccc(-c4nc5cc(C(=N)N)ccc5[nH]4)cc3[nH]2)ccc1OCc1ccccc1,inhibition at 4.85 µg/mL,Trypanosoma cruzi [1],≤ 70%
same,MIC,Candida albicans,25 µg/mL
same,IC50,L6,19.8 µg/mL
same,MIC,Pichia kudriavzevii,50 µg/mL
same,inhibition at 0.81 µg/mL,Trypanosoma cruzi [2],≤ 50%
same,IC50,Plasmodium falciparum,0.023 µg/mL
same,inhibition at 0.81 µg/mL,Leishmania donovani [3],≤ 50%
same,inhibition at 4.85 µg/mL,Leishmania donovani [4],≤ 70%
same,IC50,[5],0.57 µg/mL
N=C(N)c1ccc2[nH]c(-c3ccc4nc(-c5cc(F)ccc5Oc5ccc(Cl)cc5)[nH]c4c3)nc2c1,inhibition at 4.85 µg/mL,Trypanosoma cruzi [1],≤ 70%
same,MIC,Candida albicans,50 µg/mL
same,IC50,L6,> 90 µg/mL
same,MIC,Pichia kudriavzevii,50 µg/mL
same,inhibition at 0.81 µg/mL,Trypanosoma cruzi [2],≤ 50%
same,IC50,Plasmodium falciparum,0.634 µg/mL
same,inhibition at 0.81 µg/mL,Leishmania donovani [3],≤ 50%
same,inhibition at 4.85 µg/mL,Leishmania donovani [4],≤ 70%
N=C(N)c1ccc2[nH]c(-c3ccc4nc(-c5ccc(Oc6ccc(Cl)cc6)cc5)[nH]c4c3)nc2c1,inhibition at 4.85 µg/mL,Trypanosoma cruzi [1],≤ 70%
same,MIC,Candida albicans,25 µg/mL
same,IC50,L6,46 µg/mL
same,MIC,Pichia kudriavzevii,25 µg/mL
same,inhibition at 0.81 µg/mL,Trypanosoma cruzi [2],≤ 50%
same,IC50,Plasmodium falciparum,0.028 µg/mL
same,inhibition at 0.81 µg/mL,Leishmania donovani [3],≤ 50%
same,inhibition at 4.85 µg/mL,Leishmania donovani [4],≤ 70%
same,IC50,[5],0.708 µg/mL
N=C(N)c1ccc2[nH]c(-c3ccc4nc(-c5cccc6ccccc56)[nH]c4c3)nc2c1,inhibition at 4.85 µg/mL,Trypanosoma cruzi [1],≤ 70%
same,MIC,Candida albicans,0.78 µg/mL
same,IC50,L6,8.72 µg/mL
same,MIC,Pichia kudriavzevii,12.5 µg/mL
same,inhibition at 0.81 µg/mL,Trypanosoma cruzi [2],≤ 50%
same,IC50,Plasmodium falciparum,0.016 µg/mL
same,inhibition at 0.81 µg/mL,Leishmania donovani [3],≤ 50%
same,inhibition at 4.85 µg/mL,Leishmania donovani [4],≤ 70%
same,IC50,[5],0.48 µg/mL
COc1ccc(-c2nc3ccc(-c4nc5cc(C(=N)N)ccc5[nH]4)cc3[nH]2)cc1,MIC,Candida albicans,> 100 µg/mL
same,IC50,L6,10 µg/mL
same,IC50,Plasmodium falciparum,0.015 µg/mL
same,IC50,[5],0.009 µg/mL
COc1cc(OC)cc(-c2nc3ccc(-c4nc5cc(C(=N)N)ccc5[nH]4)cc3[nH]2)c1,inhibition at 4.85 µg/mL,Trypanosoma cruzi [1],≤ 70%
same,MIC,Candida albicans,50 µg/mL
same,IC50,L6,25.5 µg/mL
same,MIC,Pichia kudriavzevii,50 µg/mL
same,inhibition at 0.81 µg/mL,Trypanosoma cruzi [2],≤ 50%
same,IC50,Plasmodium falciparum,0.017 µg/mL
same,inhibition at 0.81 µg/mL,Leishmania donovani [3],≤ 50%
same,inhibition at 4.85 µg/mL,Leishmania donovani [4],≤ 70%
same,IC50,[5],0.59 µg/mL
OC(Cn1cncn1)(Cn1cncn1)c1ccc(F)cc1F [FLUCONAZOLE],MIC,Candida albicans,0.78 µg/mL
same,MIC,Pichia kudriavzevii,25 µg/mL
Nc1nc(N)nc(Nc2ccc([As]3SCC(CO)S3)cc2)n1 (stereo unspecified) [MELARSOPROL],IC50,[5],0.003 µg/mL
